Data published in ChEMBL document CHEMBL1150790, “Biochemical characterization of PER-2 and genetic environment of blaPER-2” (Antimicrob Agents Chemother, 2007).
≈ marks a conversion by molar mass, not a printed value.

Key:
Escherichia coli [1] = test: Antimicrobial activity against Escherichia coli CAG12177 by agar dilution method; type: functional
Method in brief: (§1)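 MICs were determined by agar dilution following CLSI guidelines, with inoculum applied by a Steers multipoint inoculator.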

Citrobacter freundii = test: Antimicrobial activity against Citrobacter freundii 33587 isolate by agar dilution method; type: functional; method in brief: as §1
Escherichia coli [2] = test: Antimicrobial activity against Escherichia coli 33587-TC9 by agar dilution method; type: functional; method in brief: as §1
[3] = molecular target: T1, PER-2 beta-lactamase (Citrobacter freundii) (UniProt A2RP81); test: Ratio of Kcat to Km of Citrobacter freundii PER2 beta lactamase relative to cephalothin
T1 sequence (whole entry): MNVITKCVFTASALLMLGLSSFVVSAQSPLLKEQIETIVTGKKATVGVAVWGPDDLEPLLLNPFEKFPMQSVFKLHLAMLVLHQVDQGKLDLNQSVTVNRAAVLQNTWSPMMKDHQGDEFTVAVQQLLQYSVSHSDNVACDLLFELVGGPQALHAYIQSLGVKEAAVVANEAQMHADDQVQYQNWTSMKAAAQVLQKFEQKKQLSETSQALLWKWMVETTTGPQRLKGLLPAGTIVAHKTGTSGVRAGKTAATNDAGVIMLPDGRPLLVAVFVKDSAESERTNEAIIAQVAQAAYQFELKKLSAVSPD
Method in brief: (§2)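 Purified recombinant PER-2 (E. coli BL21(DE3) expression, Q-Sepharose purification) was assayed spectrophotometrically at 30°C in 500 μl. kcat and Km came from initial steady-state rates.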

PER-2 beta-lactamase = molecular target: T2, PER-2 beta-lactamase (Citrobacter freundii, UniProt A2RP81); test: Inhibition of Citrobacter freundii PER2 beta lactamase
T2 sequence (A2RP81 whole entry): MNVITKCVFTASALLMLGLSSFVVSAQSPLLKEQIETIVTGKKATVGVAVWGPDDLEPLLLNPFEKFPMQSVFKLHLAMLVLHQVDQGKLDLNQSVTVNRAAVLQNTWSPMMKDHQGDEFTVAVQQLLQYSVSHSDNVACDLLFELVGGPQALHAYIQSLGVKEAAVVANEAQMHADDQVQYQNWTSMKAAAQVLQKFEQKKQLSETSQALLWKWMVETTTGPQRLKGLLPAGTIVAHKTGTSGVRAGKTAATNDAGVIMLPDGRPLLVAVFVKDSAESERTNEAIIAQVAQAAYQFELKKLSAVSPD
Method in brief: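 Purified recombinant PER-2 was incubated with the drug plus 100 μM nitrocefin as reporter substrate in 500 μl at 30°C. Residual enzyme activity was read spectrophotometrically. Apparent Km values were derived as competitive inhibitor constants (Ki).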

[4] = substrate: CO/N=C(\C(=O)N[C@@H]1C(=O)N2C(C(=O)O)=C(COC(C)=O)CS[C@H]12)c1csc(N)n1; test: (§3) Ratio of Kcat to Km of Citrobacter freundii PER2 beta lactamase; method in brief: as §2
[5] = substrate: CO/N=C(\C(=O)N[C@@H]1C(=O)N2C(C(=O)O)=C(COC(N)=O)CS[C@H]12)c1ccco1; test: as §3; method in brief: as §2
[6] = substrate: CC(=O)OCC1=C(C(=O)O)N2C(=O)[C@@H](NC(=O)Cc3cccs3)[C@H]2SC1; test: as §3; method in brief: as §2
[7] = substrate: CCN1CCN(C(=O)N[C@@H](C(=O)N[C@@H]2C(=O)N3[C@@H]2SC(C)(C)[C@@H]3C(=O)O)c2ccccc2)C(=O)C1=O; test: as §3; method in brief: as §2
[8] = substrate: O=C(Cc1cccs1)N[C@@H]1C(=O)N2C(C(=O)O)=C(/C=C/c3ccc([N+](=O)[O-])cc3[N+](=O)[O-])CS[C@H]12; test: as §3; method in brief: as §2
[9] = substrate: CC1(C)S[C@@H]2[C@H](NC(=O)Cc3ccccc3)C(=O)N2[C@H]1C(=O)O; test: as §3; method in brief: as §2
[10] = substrate: CC(C)(O/N=C(\C(=O)N[C@@H]1C(=O)N2C(C(=O)[O-])=C(C[n+]3ccccc3)CS[C@H]12)c1csc(N)n1)C(=O)O; test: as §3; method in brief: as §2
[11] = substrate: CCN1CCN(C(=O)N[C@@H](C(=O)N[C@@H]2C(=O)N3C(C(=O)O)=C(CSc4nnnn4C)CS[C@H]23)c2ccc(O)cc2)C(=O)C1=O; test: as §3; method in brief: as §2
[12] = substrate: CO/N=C(\C(=O)N[C@@H]1C(=O)N2C(C(=O)[O-])=C(C[N+]3(C)CCCC3)CS[C@H]12)c1csc(N)n1; test: as §3; method in brief: as §2
[13] = substrate: C[C@H]1[C@H](NC(=O)/C(=N\OC(C)(C)C(=O)O)c2csc(N)n2)C(=O)N1S(=O)(=O)O; test: as §3; method in brief: as §2
[14] = substrate: CC1(C)S[C@@H]2[C@H](NC(=O)[C@H](N)c3ccccc3)C(=O)N2[C@H]1C(=O)O; test: as §3; method in brief: as §2
[15] = substrate: CO/N=C(\C(=O)N[C@@H]1C(=O)N2C(C(=O)O)=C(COC(C)=O)CS[C@H]12)c1csc(N)n1; test: (§4) Activity of Citrobacter freundii PER2 beta lactamase
[16] = substrate: CO/N=C(\C(=O)N[C@@H]1C(=O)N2C(C(=O)O)=C(COC(N)=O)CS[C@H]12)c1ccco1; test: as §4
[17] = substrate: CC(=O)OCC1=C(C(=O)O)N2C(=O)[C@@H](NC(=O)Cc3cccs3)[C@H]2SC1; test: as §4
[18] = substrate: CCN1CCN(C(=O)N[C@@H](C(=O)N[C@@H]2C(=O)N3[C@@H]2SC(C)(C)[C@@H]3C(=O)O)c2ccccc2)C(=O)C1=O; test: as §4
[19] = substrate: O=C(Cc1cccs1)N[C@@H]1C(=O)N2C(C(=O)O)=C(/C=C/c3ccc([N+](=O)[O-])cc3[N+](=O)[O-])CS[C@H]12; test: as §4
[20] = substrate: CC1(C)S[C@@H]2[C@H](NC(=O)Cc3ccccc3)C(=O)N2[C@H]1C(=O)O; test: as §4
[21] = substrate: CO[C@@]1(NC(=O)Cc2cccs2)C(=O)N2C(C(=O)O)=C(COC(N)=O)CS[C@@H]21; test: as §4
[22] = substrate: CC(C)(O/N=C(\C(=O)N[C@@H]1C(=O)N2C(C(=O)[O-])=C(C[n+]3ccccc3)CS[C@H]12)c1csc(N)n1)C(=O)O; test: as §4
[23] = substrate: CCN1CCN(C(=O)N[C@@H](C(=O)N[C@@H]2C(=O)N3C(C(=O)O)=C(CSc4nnnn4C)CS[C@H]23)c2ccc(O)cc2)C(=O)C1=O; test: as §4
[24] = substrate: CO/N=C(\C(=O)N[C@@H]1C(=O)N2C(C(=O)[O-])=C(C[N+]3(C)CCCC3)CS[C@H]12)c1csc(N)n1; test: as §4
[25] = substrate: C[C@H]1[C@H](NC(=O)/C(=N\OC(C)(C)C(=O)O)c2csc(N)n2)C(=O)N1S(=O)(=O)O; test: as §4
[26] = substrate: C[C@@H](O)[C@H]1C(=O)N2C(C(=O)O)=C(SCCNC=N)C[C@H]12; test: as §4
[27] = substrate: CC1(C)S[C@@H]2[C@H](NC(=O)[C@H](N)c3ccccc3)C(=O)N2[C@H]1C(=O)O; test: as §4

With NC[C@H]1O[C@H](O[C@H]2[C@H](O)[C@@H](O[C@H]3O[C@H](CO)[C@@H](O)[C@H](N)[C@H]3O)[C@H](N)C[C@@H]2N)[C@H](O)[C@@H](O)[C@@H]1O [KANAMYCIN] the MIC (Escherichia coli [1]) was at most 0.25 µg/mL, the MIC (Citrobacter freundii) was over 128 µg/mL and the MIC (Escherichia coli [2]) was over 128 µg/mL.

Work on O=C(Cc1cccs1)N[C@@H]1C(=O)N2C(C(=O)O)=C(/C=C/c3ccc([N+](=O)[O-])cc3[N+](=O)[O-])CS[C@H]12 yielded an Activity [3] of 224%.

With CO[C@@]1(NC(=O)Cc2cccs2)C(=O)N2C(C(=O)O)=C(COC(N)=O)CS[C@@H]21 [CEFOXITIN] the Activity [3] was 18%, the Ki (PER-2 beta-lactamase) was 140 nM and the MIC (Escherichia coli [1]) was at most 0.063 µg/mL. It also gave an MIC (Citrobacter freundii) of 1 µg/mL (≈ 2.34 µM) and an MIC (Escherichia coli [2]) of 0.125 µg/mL (≈ 0.292 µM).

C[C@@H](O)[C@H]1C(=O)N2C(C(=O)O)=C(SCCNC=N)C[C@H]12 [IMIPENEM ANHYDROUS] showed a Ki (PER-2 beta-lactamase) of 60 nM, an MIC (Escherichia coli [1]) of at most 0.063 µg/mL and an MIC (Citrobacter freundii) of 0.063 µg/mL (≈ 0.21 µM). The MIC (Escherichia coli [2]) was 0.125 µg/mL (≈ 0.418 µM).

CO/N=C(\C(=O)N[C@@H]1C(=O)N2C(C(=O)[O-])=C(C[N+]3(C)CCCC3)CS[C@H]12)c1csc(N)n1 showed an Activity [3] of 3%, an MIC (Escherichia coli [1]) of at most 0.063 µg/mL and an MIC (Citrobacter freundii) of 16 µg/mL (≈ 33.3 µM). It also gave an MIC (Escherichia coli [2]) of 8 µg/mL (≈ 16.6 µM).

CCn1cc(C(=O)O)c(=O)c2ccc(C)nc21 [NALIDIXIC ACID] gave an MIC (Escherichia coli [1]) of over 128 µg/mL, an MIC (Citrobacter freundii) of 2 µg/mL (≈ 8.61 µM) and an MIC (Escherichia coli [2]) of over 128 µg/mL.

CO/N=C(\C(=O)N[C@@H]1C(=O)N2C(C(=O)O)=C(COC(C)=O)CS[C@H]12)c1csc(N)n1 [CEFOTAXIME] was tested, and the Activity [3] was 113%, the MIC (Escherichia coli [1]) was at most 0.063 µg/mL and the MIC (Citrobacter freundii) was 64 µg/mL (≈ 141 µM). For the same molecule, the MIC (Escherichia coli [2]) was 64 µg/mL (≈ 141 µM).

For CCN1CCN(C(=O)N[C@@H](C(=O)N[C@@H]2C(=O)N3[C@@H]2SC(C)(C)[C@@H]3C(=O)O)c2ccccc2)C(=O)C1=O [PIPERACILLIN], the Activity [3] was 30%, the Ki (PER-2 beta-lactamase) was 200 nM and the MIC (Escherichia coli [1]) was 0.063 µg/mL (≈ 0.122 µM). For the same molecule, the MIC (Citrobacter freundii) was 256 µg/mL (≈ 495 µM) and the MIC (Escherichia coli [2]) was 256 µg/mL (≈ 495 µM).

B1: PER-2 beta-lactamase (Citrobacter freundii), A2RP81 (protein)
chain: MNVITKCVFTASALLMLGLSSFVVSAQSPLLKEQIETIVTGKKATVGVAVWGPDDLEPLLLNPFEKFPMQSVFKLHLAMLVLHQVDQGKLDLNQSVTVNRAAVLQNTWSPMMKDHQGDEFTVAVQQLLQYSVSHSDNVACDLLFELVGGPQALHAYIQSLGVKEAAVVANEAQMHADDQVQYQNWTSMKAAAQVLQKFEQKKQLSETSQALLWKWMVETTTGPQRLKGLLPAGTIVAHKTGTSGVRAGKTAATNDAGVIMLPDGRPLLVAVFVKDSAESERTNEAIIAQVAQAAYQFELKKLSAVSPD
Work on B1 yielded a kcat/Km [4] of 760000 M⁻¹ s⁻¹, a kcat/Km [5] of 300000 M⁻¹ s⁻¹ and a kcat/Km [6] of 670000 M⁻¹ s⁻¹. For the same molecule, the kcat/Km [7] was 200000 M⁻¹ s⁻¹, the kcat/Km [8] was 1.5e+06 M⁻¹ s⁻¹ and the kcat/Km [9] was 120000 M⁻¹ s⁻¹. The kcat/Km [10] was 430000 M⁻¹ s⁻¹, the kcat/Km [11] was 100000 M⁻¹ s⁻¹ and the kcat/Km [12] was 20000 M⁻¹ s⁻¹. For the same molecule, the kcat/Km [13] was 120000 M⁻¹ s⁻¹, the kcat/Km [14] was 350000 M⁻¹ s⁻¹ and the Km [15] was 46 µM. The kcat [15] was 34 s⁻¹, the Km [16] was 21 µM and the kcat [16] was 6 s⁻¹. For the same molecule, the Km [17] was 9 µM, the kcat [17] was 6 s⁻¹ and the kcat [18] was 0.04 s⁻¹. The Km [19] was 32 µM, the kcat [19] was 48 s⁻¹ and the Km [20] was 16 µM. For the same molecule, the kcat [20] was 2 s⁻¹, the kcat [21] was under 0.001 s⁻¹ and the Km [22] was 320 µM. It also gave a kcat [22] of 140 s⁻¹, a Km [23] of 5 µM and a kcat [23] of 0.5 s⁻¹. It also gave a Km [24] of 16 µM, a kcat [24] of 0.39 s⁻¹ and a kcat [25] of 0.23 s⁻¹. For the same molecule, the kcat [26] was under 0.001 s⁻¹, the Km [27] was 38 µM and the kcat [27] was 12 s⁻¹.
